Reference: ChEMBL document CHEMBL4680175, “Sulfonamide-based ring-fused analogues for CAN508 as novel carbonic anhydrase inhibitors endowed with antitumor activity: Design, synthesis, and in vitro biological evaluation” (Eur J Med Chem, 2020)

Tests used:
MDA-MB-435 = test: Antitumor activity against human MDA-MB-435 cells assessed as cell growth inhibition at 10 uM incubated for 48 hrs by sulforhodamine B assay; assay type: functional; details: read-out: GI
In short: (§1)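 NCI Drug Evaluation Branch protocol: primary single-dose screen at 10 μM across a 57-line human cancer panel. Drug exposure is 48 h. Cell growth and viability are read by sulforhodamine B assay. Data are given as a mean graph of percent growth of treated cells and reported as percentage growth inhibition (GI%).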

SW-620 = test: Antitumor activity against human SW620 cells assessed as cell growth inhibition at 10 uM incubated for 48 hrs by sulforhodamine B assay; assay type: functional; details: read-out: GI
In short: (§2)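 NCI one-dose screen: 57-cell-line panel exposed at 10 μM for 48 h, Drug Evaluation Branch protocol. Growth and viability read by sulforhodamine B; data given as percent growth inhibition from the mean-graph of percent growth of treated cells.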

HOP-62 = test: Antitumor activity against human HOP62 cells assessed as cell growth inhibition at 10 uM incubated for 48 hrs by sulforhodamine B assay; assay type: functional; details: read-out: GI; in short: as §1
OVCAR-4 = test: Antitumor activity against human OVCAR-4 cells assessed as cell growth inhibition at 10 uM incubated for 48 hrs by sulforhodamine B assay; assay type: functional; details: read-out: GI; in short: as §1
NCI-H23 = test: Antitumor activity against human NCI-H23 cells assessed as cell growth inhibition at 10 uM incubated for 48 hrs by sulforhodamine B assay; assay type: functional; details: read-out: GI; in short: as §1
OVCAR-5 = test: Antitumor activity against human OVCAR-5 cells assessed as cell growth inhibition at 10 uM incubated for 48 hrs by sulforhodamine B assay; assay type: functional; details: read-out: GI; in short: as §1
ACHN = test: Antitumor activity against human ACHN cells assessed as cell growth inhibition at 10 uM incubated for 48 hrs by sulforhodamine B assay; assay type: functional; details: read-out: GI; in short: as §1
SK-OV-3 = test: Antitumor activity against human SK-OV-3 cells assessed as cell growth inhibition at 10 uM incubated for 48 hrs by sulforhodamine B assay; assay type: functional; details: read-out: GI; in short: as §1
SNB-19 = test: Antitumor activity against human SNB-19 cells assessed as cell growth inhibition at 10 uM incubated for 48 hrs by sulforhodamine B assay; assay type: functional; details: read-out: GI; in short: as §1
EKVX = test: Antitumor activity against human EKVX cells assessed as cell growth inhibition at 10 uM incubated for 48 hrs by sulforhodamine B assay; assay type: functional; details: read-out: GI; in short: as §1
A498 = test: Antitumor activity against human A498 cells assessed as cell growth inhibition at 10 uM incubated for 48 hrs by sulforhodamine B assay; assay type: functional; details: read-out: GI; in short: as §1
UACC-257 = test: Antitumor activity against human UACC-257 cells assessed as cell growth inhibition at 10 uM incubated for 48 hrs by sulforhodamine B assay; assay type: functional; details: read-out: GI; in short: as §2
HL-60(TB) = test: Antitumor activity against human HL-60(TB) cells assessed as cell growth inhibition at 10 uM incubated for 48 hrs by sulforhodamine B assay; assay type: functional; details: read-out: GI
In short: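 Single-dose NCI-60-type screen of 57 human cancer cell lines at 10 μM under the NCI Drug Evaluation Branch protocol. Drugs exposed for 48 h; growth and viability read by sulforhodamine B assay. Data given as mean-graph percent growth of treated cells, expressed as percent growth inhibition.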

CDK9/cyclin T1 = CDK9/cyclin T1 (Homo sapiens, UniProt P50750); test: Inhibition of human full-length N-terminal GST/His6-tagged CDK9 (1 to 372 residues)/His6-tagged Cyclin-T1 (1 to 726 residues) expressed in sf9 cells using (YSPTSPS)2KK peptide as substrate in presence of [gamma33P]ATP
HCC 2998 = test: Antitumor activity against human HCC2998 cells assessed as cell growth inhibition at 10 uM incubated for 48 hrs by sulforhodamine B assay; assay type: functional; details: read-out: GI; in short: as §1
786-0 = test: Antitumor activity against human 786-0 cells assessed as cell growth inhibition at 10 uM incubated for 48 hrs by sulforhodamine B assay; assay type: functional; details: read-out: GI; in short: as §1
M14 = test: Antitumor activity against human M14 cells assessed as cell growth inhibition at 10 uM incubated for 48 hrs by sulforhodamine B assay; assay type: functional; details: read-out: GI; in short: as §1
HCT-15 = test: Antitumor activity against human HCT15 cells assessed as cell growth inhibition at 10 uM incubated for 48 hrs by sulforhodamine B assay; assay type: functional; details: read-out: GI; in short: as §1
Carbonic anhydrase 1 = Carbonic anhydrase 1 (Homo sapiens, UniProt P00915); test: Inhibition of recombinant human carbonic anhydrase 1 preincubated with enzyme for 15 mins by phenol red dye based stopped flow CO2 hydrase assay
A549 = test: Antitumor activity against human A549/ATCC cells assessed as cell growth inhibition at 10 uM incubated for 48 hrs by sulforhodamine B assay; assay type: functional; details: read-out: GI; in short: as §1
COLO 205 = test: Antitumor activity against human COLO205 cells assessed as cell growth inhibition at 10 uM incubated for 48 hrs by sulforhodamine B assay; assay type: functional; details: read-out: GI; in short: as §1
HT-29 = test: Antitumor activity against human HT-29 cells assessed as cell growth inhibition at 10 uM incubated for 48 hrs by sulforhodamine B assay; assay type: functional; details: read-out: GI; in short: as §1
SR = test: Antitumor activity against human SR cells assessed as cell growth inhibition at 10 uM incubated for 48 hrs by sulforhodamine B assay; assay type: functional; details: read-out: GI; in short: as §2
TK-10 = test: Antitumor activity against human TK-10 cells assessed as cell growth inhibition at 10 uM incubated for 48 hrs by sulforhodamine B assay; assay type: functional; details: read-out: GI; in short: as §2
SK-MEL-28 = test: Antitumor activity against human SK-MEL-28 cells assessed as cell growth inhibition at 10 uM incubated for 48 hrs by sulforhodamine B assay; assay type: functional; details: read-out: GI; in short: as §1
UACC-62 = test: Antitumor activity against human UACC-62 cells assessed as cell growth inhibition at 10 uM incubated for 48 hrs by sulforhodamine B assay; assay type: functional; details: read-out: GI; in short: as §2
SF-295 = test: Antitumor activity against human SF295 cells assessed as cell growth inhibition at 10 uM incubated for 48 hrs by sulforhodamine B assay; assay type: functional; details: read-out: GI; in short: as §1
MCF7 [1] = test: Antiproliferative activity against human MCF7 cells measured after 48 hrs under CoCl2-induced hypoxic condition by MTT assay; assay type: functional, cell-based; details: MCF7, 48 h
MDA-MB-468 [2] = test: Antiproliferative activity against human MDA-MB-468 cells measured after 48 hrs under CoCl2-induced hypoxic condition by MTT assay; assay type: functional, cell-based; details: MDA-MB-468, 48 h
MDA-MB-468 [3] = test: Antiproliferative activity against human MDA-MB-468 cells measured after 48 hrs under normoxic condition by MTT assay; assay type: functional, cell-based; details: MDA-MB-468, 48 h
MCF7 [4] = test: Antiproliferative activity against human MCF7 cells measured after 48 hrs under normoxic condition by MTT assay; assay type: functional, cell-based; details: MCF7, 48 h

Carbonic anhydrase 1, sequence (P00915 whole entry): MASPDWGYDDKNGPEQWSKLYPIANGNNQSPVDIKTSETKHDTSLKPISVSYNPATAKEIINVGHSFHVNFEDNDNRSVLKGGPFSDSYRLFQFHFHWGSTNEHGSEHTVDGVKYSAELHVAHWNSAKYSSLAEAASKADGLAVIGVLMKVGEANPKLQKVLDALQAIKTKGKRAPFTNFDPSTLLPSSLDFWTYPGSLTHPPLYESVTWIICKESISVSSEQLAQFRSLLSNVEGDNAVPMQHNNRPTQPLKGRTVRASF
CDK9/cyclin T1, sequence (O60563 whole entry, the tested form may be a part): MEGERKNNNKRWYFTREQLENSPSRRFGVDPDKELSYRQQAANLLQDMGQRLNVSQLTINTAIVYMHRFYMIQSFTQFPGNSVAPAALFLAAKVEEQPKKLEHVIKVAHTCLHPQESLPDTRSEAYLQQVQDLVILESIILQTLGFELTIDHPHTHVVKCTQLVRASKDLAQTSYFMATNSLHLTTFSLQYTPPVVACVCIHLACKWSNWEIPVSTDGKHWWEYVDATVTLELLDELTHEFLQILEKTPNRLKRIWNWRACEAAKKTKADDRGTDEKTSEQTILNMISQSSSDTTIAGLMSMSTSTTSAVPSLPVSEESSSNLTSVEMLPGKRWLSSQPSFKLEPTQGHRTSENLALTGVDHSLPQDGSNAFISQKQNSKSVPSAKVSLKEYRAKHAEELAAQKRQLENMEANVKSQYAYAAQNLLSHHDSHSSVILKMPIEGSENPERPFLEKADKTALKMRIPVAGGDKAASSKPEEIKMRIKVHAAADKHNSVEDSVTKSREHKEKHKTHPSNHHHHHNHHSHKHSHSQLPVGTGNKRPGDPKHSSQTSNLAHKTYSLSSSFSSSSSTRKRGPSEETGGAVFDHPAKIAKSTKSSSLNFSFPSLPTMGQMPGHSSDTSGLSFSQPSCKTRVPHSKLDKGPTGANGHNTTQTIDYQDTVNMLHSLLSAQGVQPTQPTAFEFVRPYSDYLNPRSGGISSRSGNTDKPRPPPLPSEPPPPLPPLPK
CDK9/cyclin T1, sequence (P50750 whole entry, the tested form may be a part): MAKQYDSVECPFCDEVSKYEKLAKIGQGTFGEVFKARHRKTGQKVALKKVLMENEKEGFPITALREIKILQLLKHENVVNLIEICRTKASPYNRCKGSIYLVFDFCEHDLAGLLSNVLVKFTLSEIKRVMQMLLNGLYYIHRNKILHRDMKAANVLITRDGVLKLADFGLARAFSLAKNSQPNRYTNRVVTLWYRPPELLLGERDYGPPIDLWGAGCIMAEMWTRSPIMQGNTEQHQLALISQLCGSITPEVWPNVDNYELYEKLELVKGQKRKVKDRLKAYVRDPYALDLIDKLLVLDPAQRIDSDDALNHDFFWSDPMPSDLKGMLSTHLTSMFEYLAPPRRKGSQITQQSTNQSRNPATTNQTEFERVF

| Compound | inhibition of growth at 10 µM (MDA-MB-435) [%] | inhibition of growth at 10 µM (SW-620) [%] | inhibition of growth at 10 µM (HOP-62) [%] | inhibition of growth at 10 µM (OVCAR-4) [%] | inhibition of growth at 10 µM (NCI-H23) [%] | inhibition of growth at 10 µM (OVCAR-5) [%] | inhibition of growth at 10 µM (ACHN) [%] | inhibition of growth at 10 µM (SNB-19) [%] | inhibition of growth at 10 µM (EKVX) [%] | inhibition of growth at 10 µM (A498) [%] | inhibition of growth at 10 µM (HL-60(TB)) [%] | IC50 (CDK9/cyclin T1) [µM] | inhibition of growth at 10 µM (HCC 2998) [%] | inhibition of growth at 10 µM (786-0) [%] | inhibition of growth at 10 µM (M14) [%] | Ki (Carbonic anhydrase 1) [µM] | inhibition of growth at 10 µM (A549) [%] | inhibition of growth at 10 µM (HT-29) [%] | inhibition of growth at 10 µM (SR) [%] | inhibition of growth at 10 µM (TK-10) [%] | other results |
| --- | --- | --- | --- | --- | --- | --- | --- | --- | --- | --- | --- | --- | --- | --- | --- | --- | --- | --- | --- | --- | --- |
| Nc1nn2cc(-c3ccc(Br)cc3)[nH]c2c1/N=N/c1ccc(S(N)(=O)=O)cc1 | 46 | 48 | 37 | 43 | 30 | 24 | 76 | 26 | 21 | 83 | 36 | > 12.5 | 33 | 56 | 61 | 1.59 | 51 | 34 | 54 | 50 | inhibition of growth at 10 µM (SK-OV-3): 82%; inhibition of growth at 10 µM (UACC-257): 21%; inhibition of growth at 10 µM (HCT-15): 63%; inhibition of growth at 10 µM (COLO 205): 28%; inhibition of growth at 10 µM (SK-MEL-28): 32%; inhibition of growth at 10 µM (UACC-62): 47% |
| N#Cc1c(-c2ccc(Br)cc2)nc2c(/N=N/c3ccc(S(N)(=O)=O)cc3)c(N)nn2c1N | 44 | 56 | 48 | 39 | 36 | 28 | 29 | 38 | 29 | 35 | 62 | > 12.5 | 38 | 30 | 59 | 4.16 | 32 | 57 | 59 | 27 | inhibition of growth at 10 µM (SF-295): 38%; IC50 (MCF7 [1]): 7.56 µM; IC50 (MDA-MB-468 [2]): 10 µM; IC50 (MDA-MB-468 [3]): 6.81 µM; inhibition of growth at 10 µM (SK-MEL-28): 37%; IC50 (MCF7 [4]): 4.77 µM; inhibition of growth at 10 µM (UACC-62): 28% |
